Experimental data from different studies.
Each line is one published result; the experiments were not run side by side.
BRAF V600E: Serine/threonine-protein kinase B-raf (BRAF, Homo sapiens, UniProt P15056, V600E)
BRAF: Serine/threonine-protein kinase B-raf (BRAF, Homo sapiens, UniProt P15056)

c1cnn2ncc(-c3ccnc(N4CCC45COC5)n3)c2c1
remaining binding (BRAF V600E; binding; 1 µM): 63%

O=C(NCCCN1CCOCC1)c1ccc(Nc2ncc(Cl)c(-c3ccc(Cl)s3)n2)cc1
remaining binding (BRAF; binding; competition with immobilised ligand; 1 µM): 100%

COc1ccc2cc(OCC3(C(=O)O)CN(C(=O)c4ccc(F)cc4)C3)ccc2c1
remaining binding (BRAF V600E; cell-free assay; competition with immobilised ligand; 1 µM): 100%

N#Cc1ccccc1CSc1nnc2c(n1)[nH]c1ccccc12
remaining binding (BRAF V600E; binding; competition with immobilised ligand; 10 µM): 100%

O=C(c1ccc(Nc2nccc(-c3cc4ccccc4s3)n2)cc1)N1CCC(N2CCCC2)CC1
remaining binding (BRAF; binding; competition with immobilised ligand; 1 µM): 38%

c1cncc(-c2cccc(Nc3nccc(NC4CCCCC4)n3)c2)c1
remaining binding (BRAF; binding; competition with immobilised ligand; 10 µM): 69%

CN(C)c1nccc(-c2cnn3ncccc23)n1
remaining binding (BRAF V600E; binding; 1 µM): 69%

O=C(c1ccc(Nc2ncc(Cl)c(-c3cc4ccccc4s3)n2)cc1)N1CCC(N2CCCC2)CC1
remaining binding (BRAF V600E; binding; competition with immobilised ligand; 1 µM): 56%

Cc1cc(-n2nc(Cc3cc(F)cc(C(F)(F)F)c3)nc2C)ccc1C(N)=O
remaining binding (BRAF; cell-free assay; competition with immobilised ligand; 1 µM): 86%

O=C(NCC1CCOCC1)c1n[nH]cc1NC(=O)c1c(F)cccc1F
remaining binding (BRAF V600E; binding; competition with immobilised ligand; 1 µM): 100%

N[C@H]1CCN(c2nccc(-c3cnn4ncccc34)n2)C1
remaining binding (BRAF; binding; 1 µM): 84%

FC(F)(F)Oc1cccc(-c2cnc3ccc(-c4ccncc4)nn23)c1
remaining binding (BRAF; cell-free assay; competition with immobilised ligand; 5 µM): 32%

CCN1CCN(Cc2ccc(C(=O)Nc3ccc(C)c(Oc4ccc5c(c4)CC(=O)N5)c3)cc2C(F)(F)F)CC1
remaining binding (BRAF V600E; binding; competition with immobilised ligand; 1 µM): 28%

C[C@@H]1CCN(c2nccc(-c3cnn4ncccc34)n2)C1
remaining binding (BRAF; binding; 1 µM): 75%

Cc1cnc(Nc2ccc(C(=O)N3CCC(N4CCCC4)CC3)cc2)nc1-c1cc2ccccc2s1
remaining binding (BRAF V600E; binding; competition with immobilised ligand; 1 µM): 32%

Cc1nc(Cc2cccc(C(F)(F)F)c2)sc1-c1ccc(C(N)=O)nc1
remaining binding (BRAF; cell-free assay; competition with immobilised ligand; 1 µM): 73%

F[C@@H]1CCN(c2nccc(-c3cnn4ncccc34)n2)C1
remaining binding (BRAF V600E; binding; 1 µM): 100%

CNC(=O)[C@@H]1CC[C@@H](n2c(-c3ccc4cnccc4c3)nc3ccc(C(=O)NCc4cccc(C(N)=O)c4)cc32)C1
remaining binding (BRAF; binding; competition with immobilised ligand; 1 µM): 100%

CN([C@@H]1CCc2c(CC(=O)O)c3cc(S(C)(=O)=O)ccc3n2C1)S(=O)(=O)c1ccc(F)cc1
remaining binding (BRAF; cell-free assay; competition with immobilised ligand; 1 µM): 98%

COc1cnc(Nc2cccc(S(N)(=O)=O)c2)nc1N1CCN(c2ccccc2)C(=O)C1
remaining binding (BRAF; binding; competition with immobilised ligand; 1 µM): 87%

COc1ncc2cc3ccccc3nc2c1C#N
remaining binding (BRAF; cell-free assay; competition with immobilised ligand; 5 µM): 100%

O=C(Nc1c[nH]nc1C(=O)NC1CCNCC1)c1cc(F)cc(F)c1
remaining binding (BRAF; binding; competition with immobilised ligand; 1 µM): 100%

CN(CCCC(F)(F)F)c1nccc(-c2cnn3ncccc23)n1
remaining binding (BRAF V600E; binding; 1 µM): 100%

C[C@@H]1CN(c2cc(-c3n[nH]c4ccc(OC5(C)CC5)cc34)ncn2)C[C@H](C)O1
remaining binding (BRAF V600E; cell-free assay; competition with immobilised ligand; 0.1 µM): 89%

C=CC(=O)N1CCC(C(=O)NCC(=O)N2CCN(c3nc(-c4cnc(N)nc4C(F)F)nc(N4CCOCC4)n3)CC2)CC1
remaining binding (BRAF V600E; binding; competition with immobilised ligand; 1 µM): 89%

Nc1ncc2c(n1)-c1c([nH]c3ccc(C#CC4CC4)cc13)CCCC2
remaining binding (BRAF V600E; binding; competition with immobilised ligand; 1 µM): 88%

C[C@@H]1CN(c2ccc3ncc(-c4ccc5[nH]nc(C6CC6)c5c4)n3n2)C[C@H](C)O1
remaining binding (BRAF; binding; competition with immobilised ligand; 0.5 µM): 100%

NS(=O)(=O)c1cc(NC(=O)C2(c3ccccc3Cl)CC2)ccc1Oc1cccc(Cl)c1
remaining binding (BRAF; cell-free assay; competition with immobilised ligand; 1 µM): 71%

C[C@@H](c1ccc(-n2cnc3c(N)ncnc32)cc1)N1CCc2nn(C)c(Cc3ccccc3)c2C1=O
remaining binding (BRAF V600E; binding; competition with immobilised ligand; 0.1 µM): 76%

CS(=O)(=O)N1CCCC(NC(=O)[C@H](CCC2CCCCC2)NC(=O)c2ccc(CNc3ncnc4c3nnn4-c3ccccc3)cc2)C1 (stereo partly drawn)
remaining binding (BRAF; cell-free assay; competition with immobilised ligand; 0.1 µM): 81%

O=C(NCCCN1CCOCC1)c1ccc(Nc2nccc(-c3cc4ccccc4s3)n2)cc1
remaining binding (BRAF V600E; binding; competition with immobilised ligand; 1 µM): 67%

COc1cc(-c2cn(C3CCc4ccccc4N(CC(F)(F)F)C3=O)nn2)ccc1-n1ccc(C)n1 (stereo not drawn)
remaining binding (BRAF; cell-free assay; competition with immobilised ligand; 1 µM): 100%

CN(c1nccc(-c2cnn3ncccc23)n1)C1CC1
remaining binding (BRAF V600E; binding; 1 µM): 100%

CN1CCN(c2ccc(Nc3nccc(-c4cccc([N+](=O)[O-])c4)n3)cc2C(F)(F)F)CC1
remaining binding (BRAF V600E; binding; 10 µM): 3.8%

O=C(c1ccc(Nc2ncc(Cl)c(-c3ccc(Cl)s3)n2)cc1)N1CCC(N2CCCC2)CC1
remaining binding (BRAF; binding; competition with immobilised ligand; 1 µM): 65%

COc1ccnn2ncc(-c3ccnc(N(C)C)n3)c12
remaining binding (BRAF; binding; 1 µM): 48%
